{"source": "ChEMBL document CHEMBL1153494", "about": "“Design, synthesis, enzyme inhibition, and tumor cell growth inhibition of 2-anilinobenzamide derivatives as SIRT1 inhibitors” (Bioorg Med Chem, 2009)", "key": {"[1]": {"molecular_target": "T1, NAD-dependent protein deacetylase sirtuin-1 (Homo sapiens, UniProt Q96EB6)", "T1 sequence (Q96EB6 whole entry)": "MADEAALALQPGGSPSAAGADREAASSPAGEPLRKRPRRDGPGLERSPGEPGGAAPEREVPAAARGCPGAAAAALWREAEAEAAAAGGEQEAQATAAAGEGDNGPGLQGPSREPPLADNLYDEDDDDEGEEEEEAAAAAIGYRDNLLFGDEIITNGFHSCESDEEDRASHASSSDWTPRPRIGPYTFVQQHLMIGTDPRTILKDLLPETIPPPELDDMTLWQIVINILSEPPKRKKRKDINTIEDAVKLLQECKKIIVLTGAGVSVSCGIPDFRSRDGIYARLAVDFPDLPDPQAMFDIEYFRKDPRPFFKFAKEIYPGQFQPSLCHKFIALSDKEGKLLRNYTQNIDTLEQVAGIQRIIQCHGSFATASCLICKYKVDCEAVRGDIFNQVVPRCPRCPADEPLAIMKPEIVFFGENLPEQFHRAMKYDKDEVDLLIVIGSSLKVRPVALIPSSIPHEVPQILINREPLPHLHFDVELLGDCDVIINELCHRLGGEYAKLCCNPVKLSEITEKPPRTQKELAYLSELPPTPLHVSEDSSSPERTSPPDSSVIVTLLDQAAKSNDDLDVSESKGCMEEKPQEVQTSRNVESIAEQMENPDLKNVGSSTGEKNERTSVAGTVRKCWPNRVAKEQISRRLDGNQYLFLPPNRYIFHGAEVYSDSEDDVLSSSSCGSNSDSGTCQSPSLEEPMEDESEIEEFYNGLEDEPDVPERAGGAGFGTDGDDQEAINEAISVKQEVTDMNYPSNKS", "test": "Inhibition of human recombinant SIRT1 by fluorimetric analysis", "procedure,_shortened": "(§1)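 Recombinant human SIRT1 was incubated at 37 °C with Fluor de Lys-SIRT1 substrate, NAD⁺ and a range of sample concentrations. After 60 min the reaction was stopped with Fluor de Lys Developer II containing nicotinamide. Fluorescence (ex 360 nm / em 460 nm) was read 45 min later, and % inhibition was taken relative to control wells.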"}, "HCT-116 [2]": {"system": "HCT-116", "test": "Growth inhibition of human HCT116 cells at 100 uM after 24 hrs by alamar blue assay", "type": "functional", "conditions": "HCT-116, 72 h, in the assay text read “after 72 hrs” for “after 24 hrs”", "procedure,_shortened": "(§2)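 Cells came from ATCC and were grown with penicillin/streptomycin and FBS: HCT116 in McCoy's 5A, Daudi in RPMI. They were seeded at 5000 cells/well; after 24 h, compounds in medium were added at various concentrations for 72 h at 37 °C, 5% CO₂. AlamarBlue was then added for 3 h, fluorescence read (ex 530 / em 590 nm), and % cell growth calculated.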"}, "HCT-116 [3]": {"system": "HCT-116", "test": "Growth inhibition of human HCT116 cells after 24 hrs by alamar blue assay", "type": "functional", "conditions": "HCT-116, 72 h, in the assay text read “after 72 hrs” for “after 24 hrs”", "procedure,_shortened": "as §2"}, "Daudi [4]": {"system": "Daudi", "test": "Growth inhibition of human Daudi cells at 100 uM after 24 hrs by alamar blue assay", "type": "functional", "conditions": "72 h, in the assay text read “after 72 hrs” for “after 24 hrs”", "procedure,_shortened": "as §2"}, "Daudi [5]": {"system": "Daudi", "test": "Growth inhibition of human Daudi cells after 24 hrs by alamar blue assay", "type": "functional", "conditions": "72 h, in the assay text read “after 72 hrs” for “after 24 hrs”", "procedure,_shortened": "as §2"}, "[6]": {"molecular_target": "T1, NAD-dependent protein deacetylase sirtuin-1", "test": "Inhibition of human recombinant SIRT1 at 300 uM by fluorimetric analysis", "procedure,_shortened": "as §1"}}, "note": "pIC50: −log10 of the molar value.", "data": [{"smiles": "NC(=O)c1ccccc1Nc1ccccc1", "note": "[ANILINOBENZAMIDE]", "values": [{"measurement": "pIC50", "setting": "[1]", "result": 4.25}, {"measurement": "inhibition at 100 µM", "setting": "HCT-116 [2]", "result": 21, "unit": "%"}, {"measurement": "GI50", "setting": "HCT-116 [3]", "result": "> 100", "unit": "µM"}, {"measurement": "inhibition at 100 µM", "setting": "Daudi [4]", "result": 74, "unit": "%"}, {"measurement": "GI50", "setting": "Daudi [5]", "result": 77, "unit": "µM"}]}, {"smiles": "NC(=O)c1ccccc1Nc1cccc(Oc2ccccc2)c1", "values": [{"measurement": "pIC50", "setting": "[1]", "result": 4.24}, {"measurement": "inhibition at 100 µM", "setting": "HCT-116 [2]", "result": 126, "unit": "%"}, {"measurement": "GI50", "setting": "HCT-116 [3]", "result": 50, "unit": "µM"}, {"measurement": "inhibition at 100 µM", "setting": "Daudi [4]", "result": 103, "unit": "%"}, {"measurement": "GI50", "setting": "Daudi [5]", "result": 31, "unit": "µM"}]}, {"smiles": "NC(=O)c1ccccc1Nc1ccc(-c2ccccc2)cc1", "values": [{"measurement": "inhibition (INH)", "setting": "[6]", "result": 36, "unit": "%"}]}, {"smiles": "NC(=O)c1ccccc1Nc1cccc(-c2ccccc2)c1", "values": [{"measurement": "pIC50", "setting": "[1]", "result": 4.28}, {"measurement": "inhibition at 100 µM", "setting": "HCT-116 [2]", "result": 126, "unit": "%"}, {"measurement": "GI50", "setting": "HCT-116 [3]", "result": 43, "unit": "µM"}, {"measurement": "inhibition at 100 µM", "setting": "Daudi [4]", "result": 108, "unit": "%"}, {"measurement": "GI50", "setting": "Daudi [5]", "result": 26, "unit": "µM"}]}, {"smiles": "NC(=O)c1ccccc1Nc1cccc(CO)c1", "values": [{"measurement": "pIC50", "setting": "[1]", "result": 4.22}, {"measurement": "inhibition at 100 µM", "setting": "HCT-116 [2]", "result": 4, "unit": "%"}, {"measurement": "GI50", "setting": "HCT-116 [3]", "result": "> 100", "unit": "µM"}, {"measurement": "inhibition at 100 µM", "setting": "Daudi [4]", "result": 0, "unit": "%"}, {"measurement": "GI50", "setting": "Daudi [5]", "result": "> 100", "unit": "µM"}]}, {"smiles": "NC(=O)c1ccccc1Nc1cccc(Sc2ccccc2)c1", "values": [{"measurement": "pIC50", "setting": "[1]", "result": 4.05}]}, {"smiles": "NC(=O)c1ccccc1Sc1ccccc1", "values": [{"measurement": "pIC50", "setting": "[1]", "result": 4.11}]}, {"smiles": "Cc1cccc(Nc2ccccc2C(N)=O)c1", "values": [{"measurement": "pIC50", "setting": "[1]", "result": 4.17}]}, {"smiles": "NC(=O)c1ccccc1Nc1cccc(/C=C/C(=O)O)c1", "values": [{"measurement": "pIC50", "setting": "[1]", "result": 4.24}, {"measurement": "inhibition at 100 µM", "setting": "HCT-116 [2]", "result": 0, "unit": "%"}, {"measurement": "GI50", "setting": "HCT-116 [3]", "result": "> 100", "unit": "µM"}, {"measurement": "inhibition at 100 µM", "setting": "Daudi [4]", "result": 0, "unit": "%"}, {"measurement": "GI50", "setting": "Daudi [5]", "result": "> 100", "unit": "µM"}]}, {"smiles": "NC(=O)c1ccccc1Nc1cccc(CCO)c1", "values": [{"measurement": "pIC50", "setting": "[1]", "result": 4.14}, {"measurement": "inhibition at 100 µM", "setting": "HCT-116 [2]", "result": 12, "unit": "%"}, {"measurement": "GI50", "setting": "HCT-116 [3]", "result": "> 100", "unit": "µM"}, {"measurement": "inhibition at 100 µM", "setting": "Daudi [4]", "result": 6, "unit": "%"}, {"measurement": "GI50", "setting": "Daudi [5]", "result": "> 100", "unit": "µM"}]}, {"smiles": "COC(=O)/C=C/c1cccc(Nc2ccccc2C(N)=O)c1", "values": [{"measurement": "pIC50", "setting": "[1]", "result": 4.19}]}]}
